From BindingDB's records for doi:10.1016/j.bmcl.2006.08.108 (Merck Sharp and Dohme Research Laboratories, 2006)

Biological target: 5-hydroxytryptamine receptor 2A (Homo sapiens, UniProt P28223)
Assay: Displacement of [3H]ketanserin from human 5HT2A receptor expressed in CHOK1 cells
Method in brief: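 Membranes from confluent CHO K1 cells expressing human 5-HT2A were incubated with [3H]ketanserin (76 Ci/mmol) for 15 min at 37 °C with shaking at 180 rpm. Buffer was 50 mM Tris pH 7.7, 0.1% ascorbate, pargyline, MgSO4 and 0.5 mM EDTA. Bound and free ligand were separated by GF/B filtration and the filters counted. Mianserin defined non-specific binding. Five-point log titrations were fitted with a four-parameter curve to give IC50 and Ki.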

Sequence of 5-hydroxytryptamine receptor 2A (P28223 whole entry): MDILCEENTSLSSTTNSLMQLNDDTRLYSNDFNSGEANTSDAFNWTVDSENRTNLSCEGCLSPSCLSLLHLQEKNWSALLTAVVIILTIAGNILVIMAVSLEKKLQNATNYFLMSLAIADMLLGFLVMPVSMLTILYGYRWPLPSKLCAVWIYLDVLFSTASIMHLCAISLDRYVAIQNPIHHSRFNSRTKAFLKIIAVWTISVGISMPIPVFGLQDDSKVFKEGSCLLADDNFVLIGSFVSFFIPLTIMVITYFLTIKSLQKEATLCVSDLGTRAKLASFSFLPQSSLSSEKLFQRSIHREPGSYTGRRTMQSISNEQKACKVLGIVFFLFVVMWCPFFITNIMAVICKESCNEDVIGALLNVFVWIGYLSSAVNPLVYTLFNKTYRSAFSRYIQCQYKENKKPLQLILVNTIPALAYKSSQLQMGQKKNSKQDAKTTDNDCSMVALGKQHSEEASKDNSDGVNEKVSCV

| SMILES | IC50 [nM] |
| --- | --- |
| CCN(CC)C1=NCCN=C(c2ccccc2F)C1 [N,N-diethyl-7-(2-fluorophenyl)-2,3-dihydro-1H-1,4-diazepin-5-amine] | > 1000 |
| Cc1ccc(C2=NCCN=C(NC(C)(C)C)C2)cc1 [N-tert-butyl-7-p-tolyl-2,3-dihydro-1H-1,4-diazepin-5-amine] | 11 |
| CCN(CC)C1=NCCN=C(c2ccc(C)cc2)C1 [N,N-diethyl-7-p-tolyl-2,3-dihydro-1H-1,4-diazepin-5-amine] | > 1000 |
| Cc1ccc(C2=NCCN=C(N3CCOCC3)C2)cc1 [5-morpholino-7-p-tolyl-2,3-dihydro-1H-1,4-diazepine] | > 1000 |
| Cc1ccc(C2=NCCN=C(N3CCNCC3)C2)cc1 [5-(piperazin-1-yl)-7-p-tolyl-2,3-dihydro-1H-1,4-diazepine] | > 1000 |
| CC(C)(C)NC1=NCCN=C(c2ccc(F)cc2F)C1 [N-tert-butyl-7-(2,4-difluorophenyl)-2,3-dihydro-1H-1,4-diazepin-5-amine] | 11 |
